Measured values as given in ChEMBL document CHEMBL5032509, “Design of a Stable Cyclic Peptide Analgesic Derived from Sunflower Seeds that Targets the κ-Opioid Receptor for the Treatment of Chronic Abdominal Pain” (J Med Chem, 2021).
The source made the active and inactive calls. The calls are words filed in the database; no cut-off is given here. Bridge positions count the residues as written; N and C are the ends. Square brackets hold non-standard residues; d marks the D form. Peptide text beside a SMILES is read from it. dNle = CCCC[C@@H](N)C(=O)O

Experiments:
[1] = target: T1, Kappa-type opioid receptor (Mus musculus, UniProt P33534); assay: Displacement of [3H]-diprenorphine from mouse KOR expressed in HEK293 cell membranes by radioligand binding assay relative to control; set-up: species or system Cell membrane
Outline: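 Membranes from HEK293 cells stably expressing mouse KOR (7 µg/assay). Filtered onto PEI-soaked GF/C filters. Specific binding = total minus nonspecific, normalized to binding without peptide. […]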

[2] = target: Kappa-type opioid receptor (Mus musculus) (UniProt P33534); assay: Displacement of [3H]-diprenorphine from mouse KOR expressed in HEK293 cell membranes at 10 uM by two-point binding assay; details: Cell membrane, filed as agonist
Outline: (§1)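 Two-point competition at 10 µM and 100 nM peptide. Membranes (7 µg) from HEK293 cells stably expressing mouse KOR incubated with [3H]-diprenorphine (1 nM final) for 1 h at 37 °C in 50 mM Tris–HCl pH 7.4, 10 mM MgCl2, 0.1% BSA. Stopped by filtration onto PEI-soaked GF/C filters. Nonspecific binding subtracted; normalised to specific binding without peptide; mean ± SD.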

[3] = target: T1, Kappa-type opioid receptor; assay: Agonist activity at mouse KOR expressed in HEK293 cell assessed as inhibition of cAMP concentration incubated for 1 hrs by time-resolved fluorescence resonance energy transfer assay; assay type: functional, cell-based
Outline: (§2)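 HEK293 cells stably expressing mouse KOR, 2000 cells/well, exposed to log-spaced peptide concentrations with forskolin (10 µM final) for 30 min at 37 °C. Eu-cryptate cAMP and d2-labelled anti-cAMP antibody then added for 1 h at room temperature. Three-parameter fit with bottom fixed at zero and slope one gives EC50 and Emax. Normalised to the highest dyn A 1–13 concentration (100%).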

[4] = target: Kappa-type opioid receptor (Mus musculus) (UniProt P33534); assay: Displacement of [3H]-diprenorphine from mouse KOR expressed in HEK293 cell membranes at 100 nM by two-point binding assay; details: Cell membrane, filed as agonist; outline: as §1
Mu-type opioid receptor = Mu-type opioid receptor (Mus musculus, UniProt P42866); assay: Displacement of [3H]-diprenorphine from mouse MOR expressed in HEK293 cell membranes by radioligand binding assay relative to control; set-up: species or system Cell membrane
Outline: (§3)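 Membranes from HEK293 cells stably expressing mouse DOR (20 µg/assay) or MOR (50 µg/assay). Incubated with 1 nM final [3H]-diprenorphine in 50 mM Tris–HCl pH 7.4, 10 mM MgCl2, 0.1% BSA for 1 h at 37 °C, in duplicate. Stopped by filtration onto PEI-soaked GF/C filters. Specific binding = total minus nonspecific, normalized to specific binding without peptide; n = 2.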

[5] = target: Delta-type opioid receptor (Mus musculus, UniProt P32300); assay: Displacement of [3H]-diprenorphine from mouse DOR expressed in HEK293 cell membranes by radioligand binding assay relative to control; set-up: species or system Cell membrane; outline: as §3
[6] = target: T1, Kappa-type opioid receptor; assay: Agonist activity at EGFP-tagged mouse KOR expressed in HEK293 cells co-expressing beta-arrestin2 nano-luciferase assessed as beta-arrestin2 recruitment for 5 mins by BRET assay; assay type: functional, cell-based
Outline: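 HEK293 cells co-transfected with human β-arrestin-2 nano-luciferase and mouse KOR-EGFP plasmids (1:10). After ≥16 h they were plated in phenol red-free DMEM with 10% FBS and left to adhere overnight, then serum-starved 1 h at 37 °C. Furimazine (1:50) added for 5 min at 37 °C, with a 5 min baseline. Peptide added for 5 min at 37 °C in triplicate. Luminescence read at 460 nm and EGFP fluorescence at 510 nm.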

Mus musculus [7] = assay: Effect on healthy mouse assessed as visceromotor response measured at different colorectal distention pressure at 10 uM intra-colonic administration as enema by electromyography; assay type: ADME, organism-based; details: in vivo, other
Outline: (§4)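 Healthy or CVH (DNBS 6 mg in 30% ethanol enema, 28 d recovery) female mice. Under brief isoflurane, 100 µL enema of saline vehicle or peptide (10 µM). EMG from abdominal muscle electrodes during balloon CRD at 20, 40, 50, 60 and 80 mmHg (20 s each), run 10–30 min after dosing. Rectified, integrated AUC; mean ± SEM.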

Mus musculus [8] = assay: Reduction in visceromotor response in chronic visceral hypersensitivity-induced chronic abdominal pain mouse model measured at different colorectal distention pressure at 10 uM intra-colonic administration as enema by electromyography; assay type: functional, organism-based; outline: as §4
Mus musculus [9] = species: Mus musculus; assay: Analgesic activity in chronic visceral hypersensitivity-induced chronic abdominal pain mouse model assessed as reduction in mechanical stimulation induced action potential firing of colonic nociception at 1 uM measured at 5 mins […]; assay type: functional
Outline: (§5)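 Ex vivo colon with attached splanchnic nerve from DNBS-induced CVH mice. Colon superfused with carbogen-gassed modified Krebs at 34 °C. Single-unit extracellular recording of nociceptor firing to 2 g von Frey probing, repeated after 5 min ring application of peptide (1 µM), with or without 5 min nor-BNI pre-incubation. Paired t-test.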

Mus musculus [10] = species: Mus musculus; assay: Analgesic activity in chronic visceral hypersensitivity-induced chronic abdominal pain mouse model assessed as reduction in colonic nociceptor mechano-sensitivity at 1 uM in presence of 0.1 uM nor-BNI measured at 5 mins […]; assay type: functional; outline: as §5
[11] = Toxicity in mouse assessed as motor coordination by measuring latency to fall in mouse at 5 mg/kg, ip measured at 45 mins by rotarod test; assay type: organism-based; details: in vivo, 0.75 h
Outline: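 Male C57BL/6N mice (8 weeks) given 5 mg/kg i.p. in saline (10 µL/g); vehicle 0.9% NaCl. After habituation, drum accelerated from 4 to 40 rpm. Three trials 15 min apart, starting 45 min post-injection; latency to fall averaged. Mean ± SEM, one-way ANOVA with Fisher's LSD, N = 8–12/group.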

[12] = Toxicity in mouse assessed as […] by measuring vocalization in mouse at 5 mg/kg, ip measured at 60 mins by […]; assay type: organism-based; details: in vivo, 1 h
[13] = Toxicity in mouse assessed as […] by measuring flinch response in mouse at 5 mg/kg, ip measured at 60 mins by […]; assay type: organism-based; details: in vivo, 1 h
Outline: (§6)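 Male C57BL/6N mice given 5 mg/kg i.p. in saline (vehicle 0.9% NaCl). Jump-flinch test 60 min post-injection: 1 min exploration, then 1 s foot shocks every 30 s at six intensities. Intensity at first flinch, vocalization and jump recorded. Mean ± SEM, one-way ANOVA with Fisher's LSD, N = 8–12/group.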

[14] = Toxicity in mouse assessed as […] by measuring jump response in mouse at 5 mg/kg, ip measured at 60 mins by […]; assay type: organism-based; details: in vivo, 1 h; outline: as §6
[15] = target: Kappa-type opioid receptor (Mus musculus) (UniProt P33534); assay: Agonist activity at mouse KOR expressed in HEK293 cell assessed as maximal inhibition of cAMP concentration incubated for 1 hrs by time-resolved fluorescence resonance energy transfer assay relative to control; assay type: functional, cell-based; details: filed as agonist
Outline: as §2, with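 “temperature. HTRF read as the 665/620 nm ratio, in triplicate.” for “temperature.”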

[16] = Stability of the compound in simulated gastric fluid at pH 1.2 assessed as drug degradation by UPLC-UV analysis; assay type: ADME
Outline: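 Peptide stock (2 mM in water) diluted 5:95 into USP simulated gastric fluid, pepsin added after adjusting to pH 1.2, incubated at 37 °C. Aliquots taken at 0, 15, 30 min and 1, 3, 6 h, quenched in ice-cold methanol. Data fitted to exponential decay for half-life.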

Mus musculus [17] = species: Mus musculus; assay: Analgesic activity in chronic visceral hypersensitivity-induced chronic abdominal pain mouse model assessed as reduction in colonic nociceptor mechano-sensitivity at 0.1 uM measured at 5 mins by Von Frey filament assay; assay type: functional
Outline: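 Ex vivo colon with attached splanchnic nerves from male C57BL/6J mice, 28 days after DNBS-induced colitis. Colon superfused with carbogen-gassed modified Krebs at 34 °C. Single-unit extracellular recordings of nociceptor firing to 2 g von Frey filament stimulation, repeated after 5 min drug application via a metal ring over the receptive field.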

Chain of Kappa-type opioid receptor (Mus musculus) (P33534 whole entry): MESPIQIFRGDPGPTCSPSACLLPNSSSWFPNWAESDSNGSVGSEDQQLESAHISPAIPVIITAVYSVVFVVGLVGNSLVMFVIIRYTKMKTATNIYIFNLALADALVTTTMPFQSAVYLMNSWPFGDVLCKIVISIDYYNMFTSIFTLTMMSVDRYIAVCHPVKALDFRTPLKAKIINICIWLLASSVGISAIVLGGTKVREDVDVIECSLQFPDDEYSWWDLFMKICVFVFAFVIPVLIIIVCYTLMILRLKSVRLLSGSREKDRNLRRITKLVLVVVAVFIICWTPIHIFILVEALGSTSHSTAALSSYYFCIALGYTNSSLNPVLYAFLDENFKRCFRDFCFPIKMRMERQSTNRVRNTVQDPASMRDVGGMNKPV
T1 sequence (P33534 whole entry): as above
Chain of Delta-type opioid receptor (P32300 whole entry): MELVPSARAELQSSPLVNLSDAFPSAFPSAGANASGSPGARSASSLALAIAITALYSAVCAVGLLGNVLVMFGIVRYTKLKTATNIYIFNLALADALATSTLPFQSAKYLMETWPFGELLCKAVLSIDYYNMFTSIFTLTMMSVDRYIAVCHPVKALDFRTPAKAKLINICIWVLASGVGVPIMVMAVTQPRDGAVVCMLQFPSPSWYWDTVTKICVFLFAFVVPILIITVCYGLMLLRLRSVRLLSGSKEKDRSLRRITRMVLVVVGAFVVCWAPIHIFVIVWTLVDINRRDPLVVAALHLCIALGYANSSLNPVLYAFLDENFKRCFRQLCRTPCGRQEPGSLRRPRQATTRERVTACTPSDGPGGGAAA
Chain of Mu-type opioid receptor (P42866 whole entry): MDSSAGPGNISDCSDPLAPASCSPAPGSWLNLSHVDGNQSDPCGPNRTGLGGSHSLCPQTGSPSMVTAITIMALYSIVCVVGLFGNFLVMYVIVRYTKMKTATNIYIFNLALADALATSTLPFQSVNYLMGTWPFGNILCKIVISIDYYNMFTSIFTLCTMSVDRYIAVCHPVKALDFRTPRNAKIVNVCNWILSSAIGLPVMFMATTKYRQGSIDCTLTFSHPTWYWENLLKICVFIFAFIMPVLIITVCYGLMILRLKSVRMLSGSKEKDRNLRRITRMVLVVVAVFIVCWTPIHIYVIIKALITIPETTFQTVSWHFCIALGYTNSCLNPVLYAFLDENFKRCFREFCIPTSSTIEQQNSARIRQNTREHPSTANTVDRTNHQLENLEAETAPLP

CCCC[C@H]1NC(=O)[C@@H](Cc2ccccc2)NC(=O)[C@@H](Cc2ccccc2)NC(=O)[C@@H]2CSSC[C@H](NC(=O)[C@H](CCCNC(=N)N)NC(=O)[C@@H](CCCNC(=N)N)NC1=O)C(=O)N[C@@H]([C@@H](C)O)C(=O)N[C@@H](C)C(=O)N[C@@H](CO)C(=O)N[C@@H]([C@@H](C)CC)C(=O)N1CCC[C@H]1C(=O)N1CCC[C@H]1C(=O)N[C@@H]([C@@H](C)CC)C(=O)N2 (cyclo(ASIPPIC[dF][dF][dNle][dR]RCT); disulfide 7-13)
Ki ([1]; hek293): > 10 µM

CC[C@H](C)[C@@H]1NC(=O)[C@@H]2CSSC[C@H](NC(=O)[C@H](CCCCN)NC(=O)[C@H](CC(C)C)NC(=O)[C@H](CCCCN)NC(=O)[C@@H]3CCCN3C(=O)[C@H](CCCNC(=N)N)NC1=O)C(=O)N[C@@H](Cc1ccc(O)cc1)C(=O)NCC(=O)NCC(=O)N[C@@H](Cc1ccccc1)C(=O)N[C@@H](CC(C)C)C(=O)N[C@@H](CCCNC(=N)N)C(=O)N[C@@H](CCCNC(=N)N)C(=O)N2 (cyclo(CIRPKLKCYGGFLRR); disulfide 1-8)
Ki [1]: 0.021 µM | Activity [2]: Active | EC50 [3]: 0.045 µM | Activity [4]: Active | Ki (Mu-type opioid receptor): > 10 µM | Ki [5]: > 10 µM | EC50 [6]: 1.4 µM | Activity (Mus musculus [7]): Non-Toxic | Activity (Mus musculus [8]): Active | Activity (Mus musculus [9]): Active | Activity (Mus musculus [10]): Active | Activity [11]: Non-Toxic | Activity [12]: Non-Toxic | Activity [13]: Non-Toxic | Activity [14]: Non-Toxic

CC[C@H](C)[C@@H]1NC(=O)[C@H](CCCNC(=N)N)NC(=O)[C@H](CCCNC(=N)N)NC(=O)[C@H](CC(C)C)NC(=O)[C@H](Cc2ccccc2)NC(=O)CNC(=O)CNC(=O)[C@H](Cc2ccc(O)cc2)NC(=O)[C@@H]2CSSC[C@H](NC1=O)C(=O)N[C@@H](Cc1ccccc1)C(=O)N1CCC[C@H]1C(=O)N[C@@H](CC(=O)O)C(=O)NCC(=O)N[C@@H](CCCNC(=N)N)C(=O)N2
Ki ([1]; hek293): 3.2 µM | EC50 ([3]; hek293): 1.4 µM

CC[C@H](C)[C@@H]1NC(=O)[C@@H]2CCCN2C(=O)[C@@H]2CCCN2C(=O)[C@H]([C@@H](C)CC)NC(=O)[C@H](CO)NC(=O)[C@H](C)NC(=O)[C@H]([C@@H](C)O)NC(=O)[C@@H]2CSSC[C@H](NC1=O)C(=O)N[C@H](Cc1ccccc1)C(=O)N[C@H](Cc1ccccc1)C(=O)N[C@H](CC(C)C)C(=O)N[C@H](CCCCN)C(=O)N[C@@H](CCCNC(=N)N)C(=O)N2 (cyclo(ASIPPIC[dF][dF][dL][dK]RCT); disulfide 7-13)
Ki ([1]; hek293): > 10 µM

CC[C@H](C)[C@H](NC(=O)[C@H](CCCN=C(N)N)NC(=O)[C@H](CCCN=C(N)N)NC(=O)[C@H](CC(C)C)NC(=O)[C@H](Cc1ccccc1)NC(=O)CNC(=O)CNC(=O)[C@@H](N)Cc1ccc(O)cc1)C(=O)N[C@@H](CCCN=C(N)N)C(=O)N1CCC[C@H]1C(=O)N[C@@H](CCCCN)C(=O)N[C@@H](CC(C)C)C(=O)N[C@@H](CCCCN)C(N)=O
Emax [15]: 100% | half-life [16]: < 15 min

CC[C@H](C)[C@@H]1NC(=O)[C@@H]2CCCN2C(=O)[C@H](Cc2ccccc2)NC(=O)CNC(=O)CNC(=O)[C@H](Cc2ccc(O)cc2)NC(=O)[C@H]([C@@H](C)O)NC(=O)[C@@H]2CSSC[C@H](NC1=O)C(=O)N[C@@H](Cc1ccccc1)C(=O)N1CCC[C@H]1C(=O)N[C@@H](CC(=O)O)C(=O)NCC(=O)N[C@@H](CCCNC(=N)N)C(=O)N2 (cyclo(CFPDGRCTYGGFPI); disulfide 1-7)
Ki ([1]; hek293): > 10 µM

CC[C@H](C)[C@@H]1NC(=O)[C@@H]2CCCN2C(=O)[C@@H]2CCCN2C(=O)[C@H]([C@@H](C)CC)NC(=O)[C@H](CO)NC(=O)[C@H](C)NC(=O)[C@H]([C@@H](C)O)NC(=O)[C@@H]2CSSC[C@H](NC1=O)C(=O)N[C@@H](Cc1ccc(O)cc1)C(=O)NCC(=O)NCC(=O)N[C@@H](Cc1ccccc1)C(=O)N[C@@H](CCCNC(=N)N)C(=O)N2 (cyclo(ASIPPICYGGFRCT); disulfide 7-13)
Ki ([1]; hek293): > 10 µM

Oc1ccc2c3c1O[C@H]1c4[nH]c5c(c4C[C@@]4(O)[C@@H](C2)N(CC2CC2)CC[C@]314)C[C@@]1(O)[C@H]2Cc3ccc(O)c4c3[C@@]1(CCN2CC1CC1)[C@H]5O4
Activity (Mus musculus [17]): inactive

CC[C@H](C)[C@@H]1NC(=O)[C@@H]2CCCN2C(=O)[C@@H]2CCCN2C(=O)[C@H]([C@@H](C)CC)NC(=O)[C@H](CO)NC(=O)[C@H](CCCCN)NC(=O)[C@H]([C@@H](C)O)NC(=O)[C@@H]2CSSC[C@H](NC1=O)C(=O)N[C@@H](Cc1ccccc1)C(=O)N1CCC[C@H]1C(=O)N[C@@H](CC(=O)O)C(=O)NCC(=O)N[C@@H](CCCNC(=N)N)C(=O)N2
Ki [1]: > 30 µM
